Bioassay records deposited in PubChem BioAssay by several laboratories.
A selection: hits, their analogues and other compounds. The true share with any hit is near 5.5%.
PostGolgi ctrl – growth inhibition of yeast control strain, primary screen, counter-screen for post-Golgi transport modulator project. efflux-deficient yeast background strain, growth absorbance A615, 16 h. inhibition, % at 10 µM. 98,000 tested, 5% active. AID 738, 2007
HePTP inhibitor – inhibitors of human HePTP phosphatase, primary screen, biochemical, absorbance, leukemia target | Tyrosine-protein phosphatase non-receptor type 7 (Homo sapiens), P35236 | recombinant HePTP phosphatase activity, OD absorbance | inhibition, % at 20 µM | 110,000 tested, 0.64% active | AID 521, 2006; in the data active means inhibition above about 50%
Target sequence (P35236 whole entry, looked up): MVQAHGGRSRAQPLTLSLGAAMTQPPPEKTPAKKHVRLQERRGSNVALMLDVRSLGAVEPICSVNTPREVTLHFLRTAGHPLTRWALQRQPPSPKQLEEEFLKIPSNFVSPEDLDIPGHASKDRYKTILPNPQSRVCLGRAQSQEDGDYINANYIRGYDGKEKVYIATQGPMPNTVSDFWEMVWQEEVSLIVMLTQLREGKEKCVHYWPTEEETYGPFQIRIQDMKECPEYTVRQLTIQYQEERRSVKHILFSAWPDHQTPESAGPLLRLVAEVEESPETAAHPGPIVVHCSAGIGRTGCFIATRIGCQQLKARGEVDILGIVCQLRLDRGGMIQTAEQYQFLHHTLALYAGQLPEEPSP
PLAP activator – PLAP enzyme activators, biochemical, luminescence, HTS | Alkaline phosphatase, placental type (Homo sapiens), P05187 | purified PLAP enzyme, luminescent substrate read-out; active compounds read high | activation fold at 20 µM | 96,000 tested, 1.2% active; in the data active means activation fold above about 2
tolC growth inh – growth inhibitors of E. coli tolC mutant, primary screen, strain BW25113 ΔtolC::kan, 384-well. OD615. growth inhibition, % at 10 µM (by protocol). 65,000 tested, 2.2% active;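 active means growth inhibition at or above a cutoff equal to the mean over every tested compound plus 3 SD, cut at about 60% in these data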;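 further: growth measured after 20 h incubation at 37 °C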
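Signal: optical density read at 615 nm; Assay system: E. coli ΔtolC::kan strain BW25113; Times: 20 h incubation with compound, 37 °C; Dosing: 10 µM final, single dose.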
Ecoli WT expand – growth inhibitors of wild-type E. coli, primary screen, strain BW25113, expanded library, OD600. 98,000 tested, 0.15% active. growth inhibition, % at 100 µM. OD600 absorbance. AID 710, 2007;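 active means growth inhibition above about 50% at one test dose, limit read from the data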;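 further: growth measured after 20 h incubation at 37 °C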
PostGolgi yeast – phenotypic screen on post-Golgi transport, primary screen; post-Golgi transport phenotypic cell assay; inhibition, % at 10 µM; 98,000 tested, 0.9% active; AID 739, 2007;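 further: yeast cells grown in 1536-well plates; yeast grown about 18 h at 30C before absorbance read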
Hits are given with their value; - = inactive; . = not tested or not shown. Unless noted, no stated cut-off is given here; in the data, active means inhibition above about 30%; inactive means the rest.

SMILES	PostGolgi ctrl	HePTP inhibitor	PLAP activator	tolC growth inh	Ecoli WT expand	PostGolgi yeast
CCCCCn1c(N2CCN(Cc3ccccc3)CC2)nc2c1c(=O)[nH]c(=O)n2C	-	-	-	-	-	-
CNC1(c2ccc(OC)cc2)Oc2ccccc2C(C#Cc2ccccc2)=C1C (stereo unspecified)	.	-	.	.	.	.
O=C(Nc1ccc(F)cc1)c1cccnc1N1CCCCC1	-	.	-	.	-	-
CCc1ccc(NS(=O)(=O)c2ccc3[nH]cc(C(=O)NCC4CCCO4)c(=O)c3c2)cc1 (stereo unspecified)	-	-	.	-	-	-
NNc1ccc(/C=C/c2ccc(NN)cc2S(=O)(=O)O)c(S(=O)(=O)O)c1	.	94	.	.	.	.
O=C(Oc1c(Cl)cc(Cl)c2ccccc12)N1CCCC1	32	.	-	.	-	-
O=C(Nc1cccc([N+](=O)[O-])c1)c1cc(-c2ccco2)nc2ccccc12	.	103	.	.	.	.
CCc1ccc(CN2CCN(C(=O)c3ccc(F)cc3)CC2)cc1	.	-	.	.	.	.
COc1cc2[nH]c(=S)n(CCCN3CCOCC3)c(=O)c2cc1OC	-	-	-	-	-	37.7
COc1ccccc1CNCc1cccc(Cl)c1	.	-	.	.	.	.
CC1=C(C(=O)Nc2cc(Cl)ccc2C)C(c2ccccc2Cl)NC(=S)N1 (stereo unspecified)	.	-	.	.	.	.
O=C(Nc1nc(-c2ccccc2)cs1)c1cccs1	-	-	-	98	-	-
CCC(=O)c1ccc(N2CCOCC2)c(F)c1	.	-	.	.	.	.
COc1ccccc1-n1c(=O)oc2ccc(Cl)cc2c1=O	60	-	-	100	-	-
O=C(Nc1ccc2c(c1)oc1ccccc12)c1ccco1	.	-	.	.	.	.
CCOc1ccccc1-c1nn2c(Cc3ccccc3)nnc2s1	78	-	-	99	-	-
COc1cc(S(=O)(=O)n2ccc(C)n2)c(OC)cc1Cl	34	.	-	.	-	-
c1ccc(-c2csc3nnc(SCc4ccc5c(c4)OCO5)n23)cc1	33	-	-	-	-	-
Cc1nc2oc3c(NCC4CCCO4)ncnc3c2c2c1COC(C)(C)C2 (stereo unspecified)	-	-	-	-	-	-
CCOC(=O)c1cnc2scnn2c1=O	37.0	-	-	-	-	-
CN(C)CCNC(=O)c1ccc2c(c1)N(Cc1ccc(F)cc1)CCS2	-	-	-	-	-	-
CCC1CCCCN1c1cc(C)nc2cc(-c3cccc(C)c3)nn12 (stereo unspecified)	55.4	.	-	.	-	-
O=C(Nc1sc2c(c1C(=O)NCC1CCCO1)CCCC2)c1cccs1 (stereo unspecified)	68.3	-	-	-	-	86.5
COC(=O)/C(=C/C(=O)c1ccc(C)cc1)Nc1ccc(Br)cc1	.	-	.	.	.	.
COc1ccccc1-n1c(SCc2ccccc2)nc2ccccc2c1=O	.	-	.	.	.	.
SMILES	PostGolgi ctrl	HePTP inhibitor	PLAP activator	tolC growth inh	Ecoli WT expand	PostGolgi yeast
Cc1ccc(CN2CCN(Cc3c[nH]c4ccccc34)CC2)cc1	.	-	.	.	.	.
O=C(Nc1ccc2nc(-c3ccc4nc[nH]c4c3)[nH]c2c1)c1cccs1	-	.	2.1	.	-	-
C=CCNC(=S)NNC(=O)CCC(O)CCCCC (stereo unspecified)	-	.	2.4	.	-	-
CCN(CC)C(=O)Cc1ccc2c3c(cccc13)CC2	.	-	.	.	.	.
CCOc1ccc(/C=C/[N+](=O)[O-])c2ccccc12	80.7	.	-	.	-	77.6
COc1ccc(C)cc1NC(=O)CSc1nnc(COc2ccc(Cl)cc2)n1Cc1ccco1	40	-	-	-	-	-
